Reference: ChEMBL document CHEMBL4390648, “Chemical synthesis, crystal structure, versatile evaluation of their biological activities and molecular simulations of novel pyrithiobac derivatives” (Eur J Med Chem, 2019)
≈ marks a conversion by molar mass, not a printed value. Calls of active or inactive are those of the source. No cut-off for these calls is given here.

Assays:
Arabidopsis thaliana [1] = test: Inhibition of Arabidopsis thaliana AHAS catalytic subunit using pyruvate as substrate at 100 uM measured after 30 mins by colorimetric method relative to control
Summary of the method: (§1)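 Colorimetric assay in 50 mM potassium phosphate pH 7.0 with 50 mM pyruvate, 1 mM thiamine diphosphate, 10 mM MgCl2 and 10 μM FAD. Incubated 30 min at 37 °C for plant AHAS and 30 °C for fungal AHAS. Acetolactate formed was then quantified.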

Arabidopsis thaliana [2] = test: Inhibition of Arabidopsis thaliana AHAS catalytic subunit using pyruvate as substrate at 10 uM measured after 30 mins by colorimetric method relative to control; summary of the method: as §1
Candida albicans [3] = test: Antifungal activity against Candida albicans isolate g5 grown in RPMI 1640 medium incubated for 24 hrs by microdilution method; format: functional; details: isolate g5, 24 h
Summary of the method: (§2)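 C. albicans standard strain SC5314 and clinical isolates g5 and 17# tested by broth microdilution in YNB or RPMI 1640 medium. Plates incubated at 35 °C for up to 72 h, with visual readings taken at 24 h. MIC taken as the lowest concentration preventing visible growth.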

[4] = system: Severe acute respiratory syndrome-related coronavirus; test: Inhibition of SARS coronavirus M protease using AVLQSGFRKK as substrate at 20 uM by FRET assay relative to control
Summary of the method: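 Purified SARS-CoV Mpro assayed by FRET. Protein, compound and substrate were preheated at 37 °C and oscillated. Fluorescence (ex 320/em 405 nm) was read every 5 s for 200 reads.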

[5] = system: Brassica rapa subsp. oleifera; test: Herbicidal activity against Brassica campestris L assessed as inhibition of rape root growth at 100 mg/l root growth incubated for 48 hrs relative to control; format: functional
Summary of the method: (§3)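 Rape seeds soaked in distilled water for 4 h, then placed on filter paper wetted with inhibitor solution, 15 seeds per 6-cm dish. Germinated in the dark at 28 °C for 48 h. Mean length of 10 roots per plate measured.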

Candida albicans [6] = test: Inhibition of Candida albicans AHAS catalytic subunit at 100 uM using pyruvate as substrate measured after 30 mins by colorimetric method relative to control; summary of the method: as §1
Candida albicans [7] = test: Antifungal activity against Candida albicans SC5314 grown in RPMI 1640 medium incubated for 24 hrs by microdilution method; format: functional; details: SC5314, 24 h; summary of the method: as §2
Candida albicans [8] = test: Antifungal activity against Candida albicans isolate 17 grown in YNB medium incubated for 24 hrs by microdilution method; format: functional; details: isolate 17, 24 h; summary of the method: as §2
[9] = system: Brassica rapa subsp. oleifera; test: Herbicidal activity against Brassica campestris L assessed as inhibition of rape root growth at 10 mg/l root growth incubated for 48 hrs relative to control; format: functional; summary of the method: as §3
Candida albicans [10] = test: Inhibition of Candida albicans AHAS catalytic subunit at 10 uM using pyruvate as substrate measured after 30 mins by colorimetric method relative to control; summary of the method: as §1
Candida albicans [11] = test: Antifungal activity against Candida albicans SC5314 grown in YNB medium incubated for 24 hrs by microdilution method; format: functional; details: SC5314, 24 h; summary of the method: as §2
Candida albicans [12] = test: Antifungal activity against Candida albicans isolate 17 grown in RPMI 1640 medium incubated for 24 hrs by microdilution method; format: functional; details: isolate 17, 24 h; summary of the method: as §2
Candida albicans [13] = test: Antifungal activity against Candida albicans isolate g5 grown in YNB medium incubated for 24 hrs by microdilution method; format: functional; details: isolate g5, 24 h; summary of the method: as §2
Ceratobasidium cereale = test: Antifungal activity against Rhizoctonia cerealis assessed as reduction in growth at 50 mg/l by mycelium growth rate method relative to control; format: functional
Summary of the method: (§4)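 Mycelium growth rate method against S. sclerotiorum, P. capsici, P. piricola, R. cerealis, W. anthracnose and R. bakanae. Each compound tested at 50 mg/L, with chlorothalonil and PTB as controls. Relative inhibitory ratio (%) calculated from mycelial growth.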

Sclerotinia sclerotiorum = test: Antifungal activity against Sclerotinia sclerotiorum assessed as reduction in growth at 50 mg/l by mycelium growth rate method relative to control; format: functional; summary of the method: as §4
Tobacco mosaic virus [14] = test: Antiviral activity against Tobacco mosaic virus inoculated in Nicotiana tabacum leaves assessed as passivation by measuring local lesion numbers at 500 mg/l pre-incubated with virus for 30 mins followed by inoculation and measured up to 4 days; format: functional
Summary of the method: (§5)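 Passivation assay: TMV mixed with an equal volume of compound solution for 30 min, then rubbed onto the left half of N. tabacum L. leaves. The right half received virus mixed with solvent as control. Local lesions counted 3–4 days after inoculation. Compounds tested at 500 or 100 mg/L.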

Tobacco mosaic virus [15] = test: Antiviral activity against Tobacco mosaic virus inoculated in Nicotiana tabacum leaves assessed as passivation by measuring local lesion numbers at 100 mg/l pre-incubated with virus for 30 mins followed by inoculation and measured up to 4 days; format: functional; summary of the method: as §5
Colletotrichum = test: Antifungal activity against Colletotrichum (W. anthracnose) assessed as reduction in growth at 50 mg/l by mycelium growth rate method relative to control; format: functional; summary of the method: as §4
Phytophthora capsici = test: Antifungal activity against Phytophthora capsici assessed as reduction in growth at 50 mg/l by mycelium growth rate method relative to control; format: functional; summary of the method: as §4
Fusarium fujikuroi = test: Antifungal activity against Gibberella fujikuroi assessed as reduction in growth at 50 mg/l by mycelium growth rate method relative to control; format: functional; summary of the method: as §4
[16] = system: Botryosphaeria berengeriana; test: Antifungal activity against Physalospora pyricola assessed as reduction in growth at 50 mg/l by mycelium growth rate method relative to control; format: functional; summary of the method: as §4

SMILES	inhibition (Arabidopsis thaliana [1]) [%]	inhibition (Arabidopsis thaliana [2]) [%]	MIC (Candida albicans [3]) [µg/mL]	inhibition [4] [%]	inhibition (INH) [5] [%]	inhibition (Candida albicans [6]) [%]	MIC (Candida albicans [7]) [µg/mL]	MIC (Candida albicans [8]) [µg/mL]	inhibition (INH) [9] [%]	inhibition (Candida albicans [10]) [%]	MIC (Candida albicans [11]) [µg/mL]	MIC (Candida albicans [12]) [µg/mL]	MIC (Candida albicans [13]) [µg/mL]	inhibition at 500 µg/mL (Tobacco mosaic virus [14]) [%]	further results
COc1nc(OC)nc(Sc2ccc(C(F)(F)F)cc2C#N)n1	15	11.5	> 100	0	8.5	12	> 100	> 100	0	0	> 100	> 100	> 100	–	–
COc1cc(OC)nc(Sc2cc(C(F)(F)F)ccc2C(=O)O)n1	85.5	51.8	> 100	0	50	31.2	> 100	> 100	24.6	0	> 100	> 100	> 100	–	–
COc1nc(OC)nc(Oc2cccc(Br)c2)n1	60	6.6	> 100	0	87.4	18.3	> 100	> 100	32.5	10.6	> 100	> 100	> 100	19.5	inhibition at 50 µg/mL (Ceratobasidium cereale): 52.4%; inhibition at 50 µg/mL (Sclerotinia sclerotiorum): 61.1%; inhibition (Tobacco mosaic virus [15]): inactive; inhibition at 50 µg/mL (Colletotrichum): 16.7%; inhibition at 50 µg/mL (Phytophthora capsici): 8.3%; inhibition at 50 µg/mL (Fusarium fujikuroi): 0%; inhibition at 50 µg/mL [16]: 40.6%
COc1cc(OC)nc(Sc2ccc(C(=O)O)cc2C(=O)O)n1	20	5	> 100	0	0	24	> 100	> 100	0	8	> 100	> 100	> 100	–	–
COc1nc(OC)nc(Sc2ccc(C(=O)O)cc2C(=O)O)n1	81.7	73.3	> 100	0	20.3	58.7	> 100	> 100	8	15.6	> 100	> 100	> 100	–	–
COc1cc(OC)nc(Sc2ccc(C#N)c(C(F)(F)F)c2)n1	86.2	51.2	> 100	85	33.5	51.4	> 100	> 100	4.7	18.6	> 100	> 100	> 100	–	–
CNCC(=O)N[C@@H](CO)C(=O)N[C@H]1[C@H](O)[C@@H](O)[C@H](n2ccc(N)nc2=O)O[C@@H]1C(N)=O [NINGNANMYCIN]	–	–	–	–	–	–	–	–	–	–	–	–	–	56.4	inhibition at 100 µg/mL (Tobacco mosaic virus [15]): 27.8%
COc1cc(OC)nc(Sc2ccc(C(=O)O)c(C(F)(F)F)c2)n1	77.4	37.7	> 100	21.7	45.2	20.6	> 100	> 100	0	2.1	> 100	> 100	> 100	0	inhibition at 50 µg/mL (Ceratobasidium cereale): 73.8%; inhibition at 50 µg/mL (Sclerotinia sclerotiorum): 75%; inhibition (Tobacco mosaic virus [15]): inactive; inhibition at 50 µg/mL (Colletotrichum): 14.3%; inhibition at 50 µg/mL (Phytophthora capsici): 8.3%; inhibition at 50 µg/mL (Fusarium fujikuroi): 30.3%; inhibition at 50 µg/mL [16]: 35.9%
CCOc1ccccc1OS(=O)(=O)NC(=O)Nc1nc(OC)cc(OC)n1 [ETHOXYSULFURON]	–	–	25 (≈ 62.8 µM)	–	–	98.7	25 (≈ 62.8 µM)	0.39 (≈ 0.979 µM)	–	96.8	0.39 (≈ 0.979 µM)	50 (≈ 126 µM)	0.39 (≈ 0.979 µM)	–	–
COc1nc(OC)nc(Sc2ccc(C#N)cc2C(F)(F)F)n1	10	0	> 100	18	5	22	> 100	> 100	0	10.5	> 100	> 100	> 100	–	–
COc1cc(OC)nc(Sc2ccc(C(F)(F)F)cc2C#N)n1	72.3	28.2	> 100	0	25.8	25	> 100	> 100	0	3.6	> 100	> 100	> 100	–	–
NC(=O)c1ncn([C@@H]2O[C@H](CO)[C@@H](O)[C@H]2O)n1 [RIBAVIRIN]	–	–	–	–	–	–	–	–	–	–	–	–	–	37.6	inhibition at 100 µg/mL (Tobacco mosaic virus [15]): 11.9%
